This passage reports yeast fitness results from the RNAGym collection of RNA variant scans (doi:10.1126/science.aae0568).

First the molecules themselves.
B1: tRNA (parent)
chain: GUUCCGUUGGCGUAAUGGUAACGCGUCUCCCUCCUAAGGAGAAGACUGCGGGUUCGAGUCCCGUACGGAACG

Fewer inactive variants are shown than the library holds. A value given as a limit tells only on which side of the number the result lay.

The data set covers variants of B1. The data set can be described thus: yeast fitness relative to wild type (ratio to wild type); higher = fitter; tRNA-Arg(CCU), competitive growth, 37 C, YPD. A digest of the protocol: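 Gene amplicons from the start population and from each of six end populations were read by 100-nucleotide paired-end sequencing. Those end populations came from pooled Saccharomyces cerevisiae strains carrying tRNA-Arg(CCU) gene variants at the native locus, competed in YPD at 37°C for 24 hours. Fitness relative to wild type was worked out from changes in genotype frequencies. Genotypes needed ≥ 100 starting reads, and estimates < 0.5 were set to 0.5.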
On to G23A C46G, for which the yeast fitness was 0.683.

G23C C29G A43U G50A G68U: the yeast fitness was at most 0.5.

For the variant G23A G39C A40U G68A, the yeast fitness is at most 0.5.

Consider G23A C31A, for which the yeast fitness was 0.644.

As to G23C A43U G56A, the yeast fitness was 0.628.

On to G23C C24A A57G G68A, for which the yeast fitness is at most 0.5.

For the variant G23A A36G C55G, the yeast fitness was determined as 0.578.

Consider G23A C34G, for which the yeast fitness came to 0.582.

With G23C C24G C33G A40U C49A, the yeast fitness was at most 0.5.

Take C22U U59A: the yeast fitness turned out to be 0.705.

As for G23C A37G G44C A45C G50A C55G C66A, the yeast fitness was at most 0.5.

As to G23A C30A A43U, the yeast fitness is at most 0.5.

Take G23C C27G U35G C62A: the yeast fitness is 0.59.

Regarding C22U G44A, the yeast fitness stood at 0.865.

As for G23C C24G G50A A57G, the yeast fitness was at most 0.5.

Turning to G23C C27G C31A A45U G67A, the yeast fitness is at most 0.5.

For the variant G23A C27U C34U A45C A65C, the yeast fitness was 0.532.

As to G23A G25A, the yeast fitness is 0.958.

Regarding C22U G51C C61G, the yeast fitness stood at 0.556.

For G23A U28A C30U A40C G52C G67A, the yeast fitness was at most 0.5.

For the variant G23A C30U C55A, the yeast fitness came out at 0.573.

Take G23A C30U A37C U54C: the yeast fitness was at most 0.5.

Turning to G23A A37C C49U C62U A70G, the yeast fitness was at most 0.5.

As to C22U U54A C55U G63A, the yeast fitness stood at 0.54.

On to G23A C30G A42G, for which the yeast fitness was 0.524.

Regarding G23A C31U C33G G63U, the yeast fitness is at most 0.5.

Take G23A C29G A65G: the yeast fitness is at most 0.5.

With G23A C55U G58A, the yeast fitness was at most 0.5.

With G23C C27G C61U C66U, the yeast fitness is at most 0.5.

In the case of G23A C27A U54A G56A C66G, the yeast fitness was at most 0.5.

For G23C A37U U47C U54C C66U, the yeast fitness was at most 0.5.

G23C C29A G38A A57G: the yeast fitness is at most 0.5.

Turning to G23C C29A G44A, the yeast fitness is 0.608.

For G23A G39C C49A, the yeast fitness is at most 0.5.

In the case of G23A C30A C46G, the yeast fitness was 0.706.

For the variant G23A G38A C55U, the yeast fitness is at most 0.5.

On to G23C A42C, for which the yeast fitness turned out to be 0.721.

G23A C30U U35G A45U A57C: the yeast fitness amounted to 0.533.

For C22U U28A C34G G38A G51A, the yeast fitness was at most 0.5.

Regarding C22U U47C C62U, the yeast fitness was found to be 0.667.

Turning to G23A C24A C31A A36G, the yeast fitness is at most 0.5.

On to G23A C27U C60G, for which the yeast fitness was found to be 0.525.

As to G23A C29G C55A, the yeast fitness is 0.536.

Turning to C22U G48A C55A G58C, the yeast fitness is at most 0.5.

Take C22U G52A C55A: the yeast fitness amounted to 0.579.

For the variant G23A C27U A69G, the yeast fitness is at most 0.5.

G23C C27A A45G G51C G63A G68A: the yeast fitness is at most 0.5.

G23A C33G U54A G56C: the yeast fitness is at most 0.5.

With C22U G56C A57C C61G, the yeast fitness is at most 0.5.

Regarding C22U G52A C60G, the yeast fitness is 0.503.

Consider G23A C27U C29U G39A G58A A65C, for which the yeast fitness is at most 0.5.

Turning to C22U U26C A37C G41C, the yeast fitness was at most 0.5.

For G23A U32C A42G U54G C62U, the yeast fitness was at most 0.5.

On to G23C A65G A69U, for which the yeast fitness was 0.524.

Turning to G23C C29U, the yeast fitness was found to be 0.604.

Regarding G23C C29A, the yeast fitness was found to be 0.548.

As to C22U U47A, the yeast fitness came out at 0.77.

Regarding C22U U47C, the yeast fitness turned out to be 0.857.

Regarding G23A G38A G39C G50A G56C, the yeast fitness was at most 0.5.

G23C A57G: the yeast fitness was determined as 0.677.

As for G23C A40U C55U, the yeast fitness was at most 0.5.

Turning to G23C A37U G41A G63A, the yeast fitness was determined as 0.558.

For C22U G58C C61A, the yeast fitness is at most 0.5.

As for G23A C55U G63C, the yeast fitness is at most 0.5.

Consider G23A C29U, for which the yeast fitness amounted to 0.923.

In the case of G23A C29A, the yeast fitness came to 0.536.

For the variant G23A C29G, the yeast fitness came to 0.625.

Consider G23A C30G A65U, for which the yeast fitness was at most 0.5.

As to G23A C33G U35G C60A C62U, the yeast fitness is at most 0.5.

With C22U G41A A69C, the yeast fitness was at most 0.5.

As for G23A C24G C29U G41A, the yeast fitness was at most 0.5.

Regarding G23A C33G G50A, the yeast fitness came out at 0.53.

For G23C C27G A45G G52A C66A, the yeast fitness came out at 0.634.

Take C22U U35A C66U: the yeast fitness was at most 0.5.

G23C A42U C49G A65U: the yeast fitness was at most 0.5.

As for C22U U28C, the yeast fitness was found to be 0.736.

On to C22U U28C C61A C62U, for which the yeast fitness was at most 0.5.

Take G23A C30G C33G A36U C46G C55G: the yeast fitness is 0.589.

On to G23C C29A C49U, for which the yeast fitness amounted to 0.596.

For the variant G23A C24U U35A C60A A69C, the yeast fitness is 0.607.

Turning to C22U U47C G51C, the yeast fitness turned out to be 0.54.

On to G23A U32C, for which the yeast fitness is 0.628.

In the case of G23C C24U U59A, the yeast fitness is at most 0.5.

For G23A C29U C31U A42G C61A, the yeast fitness was at most 0.5.

Consider G23A G25C C46G G48A C66A, for which the yeast fitness is at most 0.5.

Consider G23A G39C A69U, for which the yeast fitness is at most 0.5.

For G23A C30U C49A A57U A70C, the yeast fitness was at most 0.5.

With G23A G68C, the yeast fitness was found to be 0.746.

With G23A G68U, the yeast fitness came out at 0.641.

C22U U32A C34U C66U: the yeast fitness was at most 0.5.

In the case of C22U U35C, the yeast fitness came out at 0.731.

For the variant G23A C29G A45U C46U C60G C61U A69G, the yeast fitness is at most 0.5.

For the variant G23C C27U A45G G52A G58A, the yeast fitness was at most 0.5.

Consider G23A A37G, for which the yeast fitness stood at 0.57.

On to C22U G48C G67C, for which the yeast fitness was at most 0.5.

As for G23A G41C, the yeast fitness turned out to be 0.803.

On to G23A C24A C31A A36G G44A C60U C62A, for which the yeast fitness was at most 0.5.

For the variant G23A A69U, the yeast fitness was 0.726.

In the case of G23A A69C, the yeast fitness stood at 0.793.

Regarding G23C C29G A43U G50A G63A A65C, the yeast fitness is at most 0.5.

With C22U U32C C33G C55G, the yeast fitness is at most 0.5.

As for G23C C29G A43U G50A, the yeast fitness came out at 0.702.

In the case of G23C C24G C34G, the yeast fitness is at most 0.5.

For the variant G23C A42C U47A C49G A69U A70U, the yeast fitness was at most 0.5.

For the variant C22U U47A C60U G67C A69U, the yeast fitness is at most 0.5.

Consider G23A C62A, for which the yeast fitness worked out at 0.516.

C22U G52C C55U A65U: the yeast fitness is at most 0.5.

As for G23C A40G, the yeast fitness is 0.639.

With C22U G68U, the yeast fitness stood at 0.845.

As to G23A G38A A69C, the yeast fitness is at most 0.5.

Turning to G23A C29U A45U, the yeast fitness turned out to be 0.967.

For G23C C27U, the yeast fitness amounted to 0.726.

With C22U G63A A70C, the yeast fitness is 0.508.

For the variant G23A C27U A45U, the yeast fitness worked out at 0.668.

With C22U G51C G67A, the yeast fitness turned out to be 0.604.

For C22U U32C C55A, the yeast fitness is at most 0.5.

Regarding G23A C30U U54C, the yeast fitness stood at 0.528.

As for G23A C30A G51A, the yeast fitness was found to be 0.562.

In the case of G23A U28C C30A, the yeast fitness is at most 0.5.

In the case of G23A U26A C30U A40U G44A U59A, the yeast fitness is at most 0.5.

In the case of G23A C30U U53A, the yeast fitness was at most 0.5.

With G23A C30U C66U, the yeast fitness was at most 0.5.

With G23A A57C A65U, the yeast fitness is at most 0.5.

With G23C C24G, the yeast fitness came to 0.783.

Turning to G23C C24U, the yeast fitness was 0.61.

C22U G48A U54C: the yeast fitness was determined as 0.601.

For the variant G23A A43U G50A U54G G68C, the yeast fitness is at most 0.5.

With C22U U32A, the yeast fitness was determined as 0.733.

For the variant C22U U35C A37U G50C C66U, the yeast fitness came out at 0.569.

As for G23A A36G A69C, the yeast fitness stood at 0.708.

On to C22U U47C G51C C66U, for which the yeast fitness was at most 0.5.

C22U U64C: the yeast fitness turned out to be 0.977.

On to G23A U59C G68A, for which the yeast fitness is at most 0.5.

Consider G23A C31U C33G, for which the yeast fitness turned out to be 0.523.

For the variant G23A C24G, the yeast fitness is at most 0.5.

Take C22U U35C C49U U53A: the yeast fitness was at most 0.5.

With G23A G67C, the yeast fitness was found to be 0.86.

On to G23A G67A, for which the yeast fitness was determined as 0.841.

G23A A40C U53C: the yeast fitness was at most 0.5.

As for G23A C30U G48A C55A, the yeast fitness is at most 0.5.

As to G23A C49U U54C, the yeast fitness was at most 0.5.

For the variant G23A C30G G67A, the yeast fitness was 0.726.

G23A C30G A69U: the yeast fitness is at most 0.5.

Consider G23A C30U C55U G67C, for which the yeast fitness is at most 0.5.

As for G23A C24G G25A G48A, the yeast fitness was at most 0.5.

Consider G23A C33A C34G, for which the yeast fitness was at most 0.5.

For G23A C29G A45U C60G C61U A69G, the yeast fitness is 0.59.

For G23A U64G, the yeast fitness was 0.717.

In the case of G23A C61U G67A, the yeast fitness stood at 0.525.

In the case of G23A A70C, the yeast fitness was 0.74.

On to G23A U54A, for which the yeast fitness was determined as 0.605.

With G23A U54C, the yeast fitness is 0.533.

Consider G23C C27A A45G G51C G68A, for which the yeast fitness worked out at 0.701.

As to G23A C27U C34U A45C, the yeast fitness was at most 0.5.

Take G23C A43U C61U G68A: the yeast fitness turned out to be 0.52.

In the case of G23C C24G C34G C61U, the yeast fitness was at most 0.5.

For the variant C22U U47G U59A, the yeast fitness is at most 0.5.

For the variant G23A G52A G63A, the yeast fitness is at most 0.5.

Regarding G23A A45C, the yeast fitness was determined as 0.846.

On to G23A A45G, for which the yeast fitness worked out at 0.645.

As to G23A A45U, the yeast fitness is 0.674.

For C22U U26G U35A A45G G50A, the yeast fitness worked out at 0.648.

For the variant G23C A45C C66G, the yeast fitness was at most 0.5.

With G23A A40U, the yeast fitness was found to be 0.842.

For G23A A42G G51A C61U, the yeast fitness was at most 0.5.

G23A C30U A70C: the yeast fitness was at most 0.5.

In the case of G23A C30U C33A G41C A42U A43G, the yeast fitness is at most 0.5.
